Measured values published in ChEMBL document CHEMBL1158180, “Synthesis and antimicrobial activity of some new heterocycles incorporating antipyrine moiety” (2008).

Key:
Settings in all cases: read-out: IZ
Botrytis fabae [1] = test: Antimicrobial activity Botrytis fabae at 0.15 mg/mL after 72 hrs by agar diffusion technique
Klebsiella pneumoniae [2] = test: Antimicrobial activity Klebsiella pneumoniae at 0.15 mg/mL after 24 hrs by agar diffusion technique; assay type: functional
Procedure, shortened: (§1)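 Agar diffusion on nutrient agar. Test solutions were 0.15 mg/mL in DMSO, and DMSO alone was the blank. Plates were seeded with the bacterial culture and incubated 24 h at 30 °C. The read-out was the diameter of the inhibition zone in mm.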

Fusarium oxysporum [3] = test: Antimicrobial activity Fusarium oxysporum at 0.15 mg/mL after 72 hrs by agar diffusion technique
Bacillus thuringiensis [4] = test: Antimicrobial activity Bacillus thuringiensis at 0.15 mg/mL after 24 hrs by agar diffusion technique; assay type: functional
Procedure, shortened: as §1

Klebsiella pneumoniae [5] = test: Antimicrobial activity Klebsiella pneumoniae at 25 ug/mL after 24 hrs by agar diffusion technique; assay type: functional
Fusarium oxysporum [6] = test: Antimicrobial activity Fusarium oxysporum at 25 ug/mL after 72 hrs by agar diffusion technique
Botrytis fabae [7] = test: Antimicrobial activity Botrytis fabae at 25 ug/mL after 72 hrs by agar diffusion technique
Bacillus thuringiensis [8] = test: Antimicrobial activity Bacillus thuringiensis at 25 ug/mL after 24 hrs by agar diffusion technique; assay type: functional

Cc1cc(C)n(-c2c(C)n(C)n(-c3ccccc3)c2=O)c(=O)c1C#N
zone of inhibition at 150 µg/mL (Botrytis fabae [1]): 12 mm | zone of inhibition at 150 µg/mL (Klebsiella pneumoniae [2]): 13 mm | zone of inhibition at 150 µg/mL (Fusarium oxysporum [3]): 12 mm | zone of inhibition at 150 µg/mL (Bacillus thuringiensis [4]): 10 mm

Cc1cc(C)c2c(n1)[nH]n1c(=N)c(C(=O)Nc3c(C)n(C)n(-c4ccccc4)c3=O)nnc21
zone of inhibition at 150 µg/mL (Botrytis fabae [1]): 13 mm | zone of inhibition at 150 µg/mL (Klebsiella pneumoniae [2]): 14 mm | zone of inhibition at 150 µg/mL (Fusarium oxysporum [3]): 14 mm | zone of inhibition at 150 µg/mL (Bacillus thuringiensis [4]): 13 mm

Cc1c(NC(=O)c2sc(=S)n(-c3ccccc3)c2N)c(=O)n(-c2ccccc2)n1C
zone of inhibition at 150 µg/mL (Botrytis fabae [1]): 13 mm | zone of inhibition at 150 µg/mL (Klebsiella pneumoniae [2]): 12 mm | zone of inhibition at 150 µg/mL (Fusarium oxysporum [3]): 13 mm | zone of inhibition at 150 µg/mL (Bacillus thuringiensis [4]): 12 mm

Cc1c(NC(=O)c2c(Nc3ccccc3)n[nH]c2N)c(=O)n(-c2ccccc2)n1C
zone of inhibition at 150 µg/mL (Botrytis fabae [1]): 16 mm | zone of inhibition at 150 µg/mL (Klebsiella pneumoniae [2]): 12 mm | zone of inhibition at 150 µg/mL (Fusarium oxysporum [3]): 12 mm | zone of inhibition at 150 µg/mL (Bacillus thuringiensis [4]): 15 mm

Cc1cc(C)n2nc(Nc3ccccc3)c(C(=O)Nc3c(C)n(C)n(-c4ccccc4)c3=O)c2n1
zone of inhibition at 150 µg/mL (Botrytis fabae [1]): 24 mm | zone of inhibition at 150 µg/mL (Klebsiella pneumoniae [2]): 28 mm | zone of inhibition at 150 µg/mL (Fusarium oxysporum [3]): 25 mm | zone of inhibition at 150 µg/mL (Bacillus thuringiensis [4]): 21 mm

Cc1c(NC(=O)CC#N)c(=O)n(-c2ccccc2)n1C
zone of inhibition at 150 µg/mL (Botrytis fabae [1]): 10 mm | zone of inhibition at 150 µg/mL (Klebsiella pneumoniae [2]): 13 mm | zone of inhibition at 150 µg/mL (Fusarium oxysporum [3]): 12 mm | zone of inhibition at 150 µg/mL (Bacillus thuringiensis [4]): 12 mm

Cc1c(NC(=O)c2c(Nc3ccccc3)n[nH]c2/N=C\N(C)C)c(=O)n(-c2ccccc2)n1C
zone of inhibition at 150 µg/mL (Botrytis fabae [1]): 25 mm | zone of inhibition at 150 µg/mL (Klebsiella pneumoniae [2]): 24 mm | zone of inhibition at 150 µg/mL (Fusarium oxysporum [3]): 21 mm | zone of inhibition at 150 µg/mL (Bacillus thuringiensis [4]): 27 mm

Cc1cc(O)n2nc(Nc3ccccc3)c(C(=O)Nc3c(C)n(C)n(-c4ccccc4)c3=O)c2n1
zone of inhibition at 150 µg/mL (Botrytis fabae [1]): 27 mm | zone of inhibition at 150 µg/mL (Klebsiella pneumoniae [2]): 24 mm | zone of inhibition at 150 µg/mL (Fusarium oxysporum [3]): 25 mm | zone of inhibition at 150 µg/mL (Bacillus thuringiensis [4]): 20 mm

Cc1c(-n2nnc3[nH]nc(Nc4ccccc4)c3c2=O)c(=O)n(-c2ccccc2)n1C
zone of inhibition at 150 µg/mL (Botrytis fabae [1]): 26 mm | zone of inhibition at 150 µg/mL (Klebsiella pneumoniae [2]): 22 mm | zone of inhibition at 150 µg/mL (Fusarium oxysporum [3]): 22 mm | zone of inhibition at 150 µg/mL (Bacillus thuringiensis [4]): 22 mm

Cc1cc(C)c2c(N/N=C(\C#N)C(=O)Nc3c(C)n(C)n(-c4ccccc4)c3=O)n[nH]c2n1
zone of inhibition at 150 µg/mL (Botrytis fabae [1]): 16 mm | zone of inhibition at 150 µg/mL (Klebsiella pneumoniae [2]): 19 mm | zone of inhibition at 150 µg/mL (Fusarium oxysporum [3]): 16 mm | zone of inhibition at 150 µg/mL (Bacillus thuringiensis [4]): 16 mm

Cc1c(NC(=O)c2cc3ccccc3oc2=N)c(=O)n(-c2ccccc2)n1C
zone of inhibition at 150 µg/mL (Botrytis fabae [1]): 18 mm | zone of inhibition at 150 µg/mL (Klebsiella pneumoniae [2]): 22 mm | zone of inhibition at 150 µg/mL (Fusarium oxysporum [3]): 18 mm | zone of inhibition at 150 µg/mL (Bacillus thuringiensis [4]): 24 mm

Cc1c(-n2cnc3[nH]nc(Nc4ccccc4)c3c2=O)c(=O)n(-c2ccccc2)n1C
zone of inhibition at 150 µg/mL (Botrytis fabae [1]): 27 mm | zone of inhibition at 150 µg/mL (Klebsiella pneumoniae [2]): 29 mm | zone of inhibition at 150 µg/mL (Fusarium oxysporum [3]): 25 mm | zone of inhibition at 150 µg/mL (Bacillus thuringiensis [4]): 28 mm

CC1(C)S[C@@H]2[C@H](NC(=O)[C@H](N)c3ccccc3)C(=O)N2[C@H]1C(=O)O [AMPICILLIN]
zone of inhibition at 25 µg/mL (Klebsiella pneumoniae [5]): 19 mm | zone of inhibition at 25 µg/mL (Fusarium oxysporum [6]): 15 mm | zone of inhibition at 25 µg/mL (Botrytis fabae [7]): 17 mm | zone of inhibition at 25 µg/mL (Bacillus thuringiensis [8]): 18 mm

O=C(N[C@H](CO)[C@H](O)c1ccc([N+](=O)[O-])cc1)C(Cl)Cl [CHLORAMPHENICOL]
zone of inhibition at 25 µg/mL (Klebsiella pneumoniae [5]): 20 mm | zone of inhibition at 25 µg/mL (Fusarium oxysporum [6]): 15 mm | zone of inhibition at 25 µg/mL (Botrytis fabae [7]): 16 mm | zone of inhibition at 25 µg/mL (Bacillus thuringiensis [8]): 23 mm

OC(Cn1cncn1)(Cn1cncn1)c1ccc(F)cc1F [FLUCONAZOLE]
zone of inhibition at 25 µg/mL (Fusarium oxysporum [6]): 16 mm | zone of inhibition at 25 µg/mL (Botrytis fabae [7]): 22 mm
